Test results published in ChEMBL document CHEMBL3525985, “Regiospecificity and stereospecificity of human UDP-glucuronosyltransferases in the glucuronidation of estriol, 16-epiestriol, 17-epiestriol, and 13-epiestradiol” (Drug Metab Dispos, 2013).
Values belong to the compound of their own block, whether it stands above or below them.

How the values were obtained:
Format in all cases: ADME
[1] = Drug metabolism in human intestine microsomes assessed as 17-epiestriol-17-glucuronide formation after 15 to 60 mins by Michaelis-Menten equation analysis in presence of UDPGA
How it was run: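 Pooled human intestine microsomes (6 donors), 0.5 or 10 µg, with alamethicin at 5% of total protein. Incubated with 50 mM phosphate pH 7.4, 10 mM MgCl₂, 5 mM UDPGA and 10% DMSO for 15–60 min at 37°C. Each glucuronide regioisomer quantified by HPLC, in triplicate, with substrate consumption at or below 10%.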

[2] = biological target: T1, UDP-glucuronosyltransferase 2B7 (Homo sapiens, UniProt P16662); assay: Drug metabolism assessed as recombinant human C-terminal His-tagged UGT2B7-mediated 16-epiestriol-16-glucuronide formation at 5 mg after 5 hrs by NMR spectroscopic analysis in presence of UDPGA
T1 sequence (P16662 whole entry): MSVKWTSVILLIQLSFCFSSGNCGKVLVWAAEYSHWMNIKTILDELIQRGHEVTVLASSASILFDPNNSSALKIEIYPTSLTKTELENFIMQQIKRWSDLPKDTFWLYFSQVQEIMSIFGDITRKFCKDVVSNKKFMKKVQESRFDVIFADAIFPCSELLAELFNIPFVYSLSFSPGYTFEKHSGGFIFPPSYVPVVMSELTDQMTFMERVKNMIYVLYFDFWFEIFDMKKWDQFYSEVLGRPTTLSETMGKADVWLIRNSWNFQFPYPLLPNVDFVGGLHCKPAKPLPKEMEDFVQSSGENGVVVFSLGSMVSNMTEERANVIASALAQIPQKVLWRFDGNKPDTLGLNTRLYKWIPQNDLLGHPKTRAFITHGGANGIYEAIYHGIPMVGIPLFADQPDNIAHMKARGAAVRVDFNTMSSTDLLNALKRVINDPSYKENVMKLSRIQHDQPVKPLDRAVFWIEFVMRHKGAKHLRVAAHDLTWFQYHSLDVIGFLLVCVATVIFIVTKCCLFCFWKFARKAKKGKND

[3] = biological target: T2, UDP-glucuronosyltransferase 2A1 (Homo sapiens, UniProt P0DTE4); assay: Drug metabolism assessed as recombinant human C-terminal His-tagged UGT2A1-mediated 16-epiestriol-16-glucuronide formation after 15 to 60 mins by Michaelis-Menten equation analysis in presence of UDPGA; settings: recombinant enzyme
T2 sequence (P0DTE4 whole entry): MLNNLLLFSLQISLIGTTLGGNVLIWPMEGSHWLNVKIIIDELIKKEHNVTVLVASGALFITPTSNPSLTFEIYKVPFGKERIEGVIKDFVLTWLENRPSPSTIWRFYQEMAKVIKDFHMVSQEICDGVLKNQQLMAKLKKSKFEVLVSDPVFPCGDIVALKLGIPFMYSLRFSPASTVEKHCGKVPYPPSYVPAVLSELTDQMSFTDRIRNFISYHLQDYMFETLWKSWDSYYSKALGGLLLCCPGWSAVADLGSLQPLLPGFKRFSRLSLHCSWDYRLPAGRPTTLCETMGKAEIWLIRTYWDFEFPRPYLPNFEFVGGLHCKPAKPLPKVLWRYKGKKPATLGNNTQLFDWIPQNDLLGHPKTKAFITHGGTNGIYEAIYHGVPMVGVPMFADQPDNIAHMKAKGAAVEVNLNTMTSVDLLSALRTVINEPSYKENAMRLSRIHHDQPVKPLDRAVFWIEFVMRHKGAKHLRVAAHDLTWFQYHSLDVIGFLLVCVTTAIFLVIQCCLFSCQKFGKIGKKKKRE

[4] = biological target: T3, UDP-glucuronosyltransferase 1A1 (Homo sapiens, UniProt P22309); assay: Drug metabolism assessed as recombinant human C-terminal His-tagged UGT1A1-mediated estradiol-3-glucuronide formation at 200 uM after 15 to 60 mins by HPLC analysis in presence of UDPGA; settings: recombinant enzyme
T3 sequence (P22309 whole entry): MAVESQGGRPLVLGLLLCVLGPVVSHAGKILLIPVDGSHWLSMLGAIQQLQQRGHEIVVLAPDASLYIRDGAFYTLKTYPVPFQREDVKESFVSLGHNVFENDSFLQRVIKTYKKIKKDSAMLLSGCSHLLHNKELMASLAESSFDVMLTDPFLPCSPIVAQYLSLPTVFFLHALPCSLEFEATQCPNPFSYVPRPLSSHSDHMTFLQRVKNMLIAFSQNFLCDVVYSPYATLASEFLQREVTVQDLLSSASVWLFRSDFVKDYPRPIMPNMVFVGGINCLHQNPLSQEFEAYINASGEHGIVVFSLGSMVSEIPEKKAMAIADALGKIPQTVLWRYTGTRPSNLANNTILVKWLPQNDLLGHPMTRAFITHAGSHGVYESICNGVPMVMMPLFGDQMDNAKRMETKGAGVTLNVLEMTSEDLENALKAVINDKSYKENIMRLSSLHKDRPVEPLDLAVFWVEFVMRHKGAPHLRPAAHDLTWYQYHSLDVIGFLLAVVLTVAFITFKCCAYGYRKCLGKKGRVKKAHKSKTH
How it was run: (§1)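 Screening at a single substrate concentration of 200 μM, in triplicate. The reaction used 5 or 50 µg of UGT-enriched insect cell membranes in 50 mM phosphate pH 7.4 with 10 mM MgCl₂ and 5 mM UDPGA, 10% final DMSO. Incubation was 15–60 min at 37°C. Perchloric acid stopped the reaction and supernatants were analysed by HPLC. Controls lacked UDPGA. Rates were normalized to relative UGT expression level.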

[5] = biological target: T4, UDP-glucuronosyltransferase 2B17 (Homo sapiens, UniProt O75795); assay: Drug metabolism assessed as recombinant human C-terminal His-tagged UGT2B17-mediated estradiol-17-glucuronide formation at 200 uM after 15 to 60 mins by HPLC analysis in presence of UDPGA; settings: recombinant enzyme; how it was run: as §1
T4 sequence (O75795 whole entry): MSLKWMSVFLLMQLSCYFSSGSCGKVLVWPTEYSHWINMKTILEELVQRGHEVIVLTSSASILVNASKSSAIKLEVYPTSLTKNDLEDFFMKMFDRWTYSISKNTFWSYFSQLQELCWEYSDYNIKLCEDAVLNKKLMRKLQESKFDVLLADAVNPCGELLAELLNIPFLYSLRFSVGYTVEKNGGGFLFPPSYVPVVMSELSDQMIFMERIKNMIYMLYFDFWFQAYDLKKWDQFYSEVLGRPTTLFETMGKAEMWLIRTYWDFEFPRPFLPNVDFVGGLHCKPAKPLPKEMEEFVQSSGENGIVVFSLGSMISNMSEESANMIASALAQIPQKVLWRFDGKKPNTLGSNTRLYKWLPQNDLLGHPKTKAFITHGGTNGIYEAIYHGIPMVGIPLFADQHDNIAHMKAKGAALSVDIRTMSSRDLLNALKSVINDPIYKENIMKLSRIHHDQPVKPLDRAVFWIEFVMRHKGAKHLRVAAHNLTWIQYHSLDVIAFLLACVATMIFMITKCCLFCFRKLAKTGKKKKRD

- Km [1]: 1300 nM
- Vmax [1]: 1633 pmol/min/mg
SMILES: C[C@]12CC[C@@H]3c4ccc(O)cc4CC[C@H]3[C@@H]1C[C@@H](O)[C@H]2O

- Drug metabolism [2]: metabolite_detected
- Drug metabolism [3]: 260 pmol/min/mg
SMILES: C[C@]12CC[C@@H]3c4ccc(O)cc4CC[C@H]3[C@@H]1C[C@H](O)[C@@H]2O [EPIESTRIOL]

- Drug metabolism [4]: metabolite_detected
- Drug metabolism [5]: metabolite_detected
SMILES: C[C@]12CC[C@@H]3c4ccc(O)cc4CC[C@H]3[C@@H]1CC[C@@H]2O [ESTRADIOL]
